Fewer inactive variants are shown than the library holds.
B1: tRNA (parent)
chain: GUUCCGUUGGCGUAAUGGUAACGCGUCUCCCUCCUAAGGAGAAGACUGCGGGUUCGAGUCCCGUACGGAACG

Variants of: B1
Experiment: yeast fitness relative to wild type (ratio to wild type); higher = fitter; tRNA-Arg(CCU), competitive growth, 37 C, YPD
Outline: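 Changes in genotype frequencies gave Darwinian fitness relative to wild type. Frequencies were read by 100-nucleotide paired-end sequencing of gene amplicons before and after pooled Saccharomyces cerevisiae strains, carrying tRNA-Arg(CCU) gene variants at the native locus, were competed in YPD at 37°C for 24 hours in six replicates. A genotype was kept only with ≥ 100 starting reads, and estimates < 0.5 were set to 0.5.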
U2A C5U U64C showed a yeast fitness of 1.06.
In the case of U2A C5U G41A, the yeast fitness is reported as ≤ 0.5.
With U2A C29A A45U G67C the yeast fitness was ≤ 0.5.
For U2A C30U A57G, the yeast fitness was ≤ 0.5.
For U2A C24G G25A C61G G67C G68A, the yeast fitness was ≤ 0.5.
U2A C34U showed a yeast fitness of 0.743.
Work on U2A C11G C49A C60U G68C yielded a yeast fitness of 0.608.
For U2A C24U C30U C34U G52A C66G, the yeast fitness was ≤ 0.5.
With U2A G9A C11U A40U A42C A45G G50C C61U C66U the yeast fitness was ≤ 0.5.
For U2A G6C U7C C30A G44A C66A, the yeast fitness was 0.576.
U2A C29A A45U showed a yeast fitness of 0.542.
In the case of U2A C11G C34U A42U G68A, the yeast fitness is reported as ≤ 0.5.
In the case of U2A C11U G58C, the yeast fitness is reported as 0.678.
With U2A C11G U47A the yeast fitness was ≤ 0.5.
For U2A C31U U35C A45U, the yeast fitness was ≤ 0.5.
In the case of U2A C27U, the yeast fitness is reported as 0.982.
Work on U2A C27A yielded a yeast fitness of 0.894.
In the case of U2A C29G U47G C49G U54G, the yeast fitness is reported as ≤ 0.5.
With U2A G9A U13A U35G A70C the yeast fitness was ≤ 0.5.
In the case of U2A C11G C49A A70G, the yeast fitness is reported as ≤ 0.5.
With U2A C49U A57U the yeast fitness was ≤ 0.5.
For U2A C61U G67C, the yeast fitness was ≤ 0.5.
In the case of U2A G6C U16C C24U, the yeast fitness is reported as 0.523.
With U2A C11U U19G the yeast fitness was 0.647.
With U2A C11G C61A the yeast fitness was ≤ 0.5.
U2A C11G G25A C49A gave a yeast fitness of 0.553.
Variant U2A C33G A42C has a yeast fitness of 0.509.
U2A C33U A37C showed a yeast fitness of 0.532.
For U2A C30U U32A C62G, the yeast fitness was ≤ 0.5.
With U2A C60U A65U the yeast fitness was ≤ 0.5.
With U2A C27G A37C C55U C62G C66G the yeast fitness was ≤ 0.5.
With U2A C31G G39C C49U C60G the yeast fitness was ≤ 0.5.
For U2A C31U A40C C55G G68A A69U, the yeast fitness was ≤ 0.5.
In the case of U2A G6A C27G A42U A43U, the yeast fitness is reported as ≤ 0.5.
With U2A G6A C33G C34G C61A the yeast fitness was ≤ 0.5.
With U2A G6C U16C C24U A36G the yeast fitness was ≤ 0.5.
For U2A C11G G17A A20U C33G G38C A70G, the yeast fitness was ≤ 0.5.
In the case of U2A C5U U47A G52A, the yeast fitness is reported as ≤ 0.5.
With U2A C24G A43U C46U A57G the yeast fitness was ≤ 0.5.
In the case of U2A C60G G63C, the yeast fitness is reported as ≤ 0.5.
In the case of U2A C11U C29G A37C A42U A57G G67A, the yeast fitness is reported as ≤ 0.5.
Work on U2A C24G A42U yielded a yeast fitness of 0.812.
With U2A C60U A65U A70U the yeast fitness was ≤ 0.5.
With U2A C11G U54C C61G the yeast fitness was ≤ 0.5.
For U2A G6C G52A, the yeast fitness was ≤ 0.5.
With U2A C29A C30U C46U G58C the yeast fitness was ≤ 0.5.
For U2A C66A, the yeast fitness was 0.704.
With U2A C60G A70C the yeast fitness was 0.532.
With U2A C60G A70U the yeast fitness was ≤ 0.5.
In the case of U2A C46A G51C, the yeast fitness is reported as 0.599.
With U2A C30U G44C G51A C61U the yeast fitness was ≤ 0.5.
For U2A G9A G48C G50A, the yeast fitness was ≤ 0.5.
U2A C5U G23A A37G A69G A70U gave a yeast fitness of 0.845.
For U2A C66U A70C, the yeast fitness was 0.641.
U2A C11U U19G C55U showed a yeast fitness of 0.571.
U2A G9A U13A C24A A45C showed a yeast fitness of 0.536.
For U2A C27A C60U U64C A69G, the yeast fitness was ≤ 0.5.
For U2A C33G A36C, the yeast fitness was ≤ 0.5.
With U2A G6A C11G C49U G58C G68U the yeast fitness was ≤ 0.5.
In the case of U2A C27U U47G C55G G58C, the yeast fitness is reported as ≤ 0.5.
U2A C22U A40C gave a yeast fitness of 0.631.
U2A C22U showed a yeast fitness of 0.796.
For U2A C22G, the yeast fitness was 0.888.
Work on U2A G9A A45C yielded a yeast fitness of 0.682.
In the case of U2A G9A C33U G38C A40U A42C, the yeast fitness is reported as ≤ 0.5.
With U2A C24A A36G A45G the yeast fitness was ≤ 0.5.
For U2A C33G C46A C66A, the yeast fitness was ≤ 0.5.
In the case of U2A G6A C11G C49U G58C, the yeast fitness is reported as ≤ 0.5.
For U2A C27A C60U A69G, the yeast fitness was 0.514.
With U2A C34G G58C C66U the yeast fitness was ≤ 0.5.
For U2A G9A U19A A20U, the yeast fitness was 0.622.
U2A C11U A70C showed a yeast fitness of 0.587.
For U2A C11U A14U U19G, the yeast fitness was ≤ 0.5.
Work on U2A C31A A69U yielded a yeast fitness of 0.604.
U2A C27G C31U gave a yeast fitness of 0.539.
In the case of U2A C22G G25C C61G, the yeast fitness is reported as 0.703.
In the case of U2A C22G G25C C61U, the yeast fitness is reported as ≤ 0.5.
U2A C33U showed a yeast fitness of 0.636.
For U2A C33A, the yeast fitness was 0.721.
With U2A G9A A37G U47C A65C the yeast fitness was ≤ 0.5.
For U2A C11G C30A A57G, the yeast fitness was ≤ 0.5.
In the case of U2A C11U G23C C27A A69U, the yeast fitness is reported as ≤ 0.5.
In the case of U2A C33A C55G A69C, the yeast fitness is reported as ≤ 0.5.
Work on U2A C11G yielded a yeast fitness of 0.647.
Work on U2A C11A yielded a yeast fitness of 0.614.
For U2A G6A U7C A15C C29G C33U, the yeast fitness was ≤ 0.5.
In the case of U2A C11U G23C C27A G50U, the yeast fitness is reported as ≤ 0.5.
For U2A G6A A36C, the yeast fitness was 0.666.
U2A G6A A40U C46A gave a yeast fitness of 0.596.
With U2A C11G U28A A65G the yeast fitness was ≤ 0.5.
Work on U2A C24G G63A yielded a yeast fitness of 0.551.
Work on U2A G9A U19C A69C yielded a yeast fitness of 0.685.
For U2A C24U C30U C34U G52A, the yeast fitness was ≤ 0.5.
For U2A C11G U47A G48A C66U A70U, the yeast fitness was ≤ 0.5.
In the case of U2A C33G G51C C66G G67A A69C, the yeast fitness is reported as ≤ 0.5.
In the case of U2A G6A U16C C24U G38C A65C, the yeast fitness is reported as ≤ 0.5.
With U2A C24G G63C G67C A69U the yeast fitness was ≤ 0.5.
With U2A C24U A42C C62G the yeast fitness was ≤ 0.5.
Variant U2A C11G A40U has a yeast fitness of 0.544.
In the case of U2A C11G C27G U54A C66U, the yeast fitness is reported as ≤ 0.5.
U2A C46A A70C gave a yeast fitness of 0.705.
U2A C46G C49U showed a yeast fitness of 0.686.
For U2A G9A C31U C46G C49U C66G, the yeast fitness was ≤ 0.5.
For U2A C30G G58C C66G, the yeast fitness was ≤ 0.5.
Work on U2A C24A yielded a yeast fitness of 0.662.
For U2A C33A C55A G63A, the yeast fitness was 0.513.
For U2A C27U C29U C62U, the yeast fitness was ≤ 0.5.
With U2A G6A C11U C31G G51A G67A the yeast fitness was ≤ 0.5.
For U2A C27U C34A, the yeast fitness was ≤ 0.5.
For U2A C34G A37U A40U C66U, the yeast fitness was ≤ 0.5.
Variant U2A C46G has a yeast fitness of 0.829.
For U2A C29G C30G C49A G56C C61U, the yeast fitness was 0.749.
With U2A C11G G25A A40U C49A C55U the yeast fitness was ≤ 0.5.
U2A C30G A37U U53A C55U A57U showed a yeast fitness of 0.574.
For U2A G6C U7C A43C C46U G63C C66U, the yeast fitness was ≤ 0.5.
For U2A G9A A37G A65C, the yeast fitness was ≤ 0.5.
With U2A G6A C11G A42U A65G C66G G68A the yeast fitness was ≤ 0.5.
With U2A C11G A21G A65G the yeast fitness was ≤ 0.5.
For U2A G6A C11G C49U G58C A69U, the yeast fitness was ≤ 0.5.
In the case of U2A C24G U32A G58C G63C, the yeast fitness is reported as ≤ 0.5.
With U2A C60A the yeast fitness was 0.645.
For U2A C34G A40C C46G, the yeast fitness was 0.516.
U2A C11A G38C C60A gave a yeast fitness of 0.582.
With U2A C11A C31U the yeast fitness was ≤ 0.5.
For U2A C24A A42U, the yeast fitness was ≤ 0.5.
For U2A C24A C30U, the yeast fitness was ≤ 0.5.
With U2A C27G A36G the yeast fitness was ≤ 0.5.
In the case of U2A C24U C30U C34U G52A C61A, the yeast fitness is reported as ≤ 0.5.
With U2A C11G G17A A20U C33G G38C the yeast fitness was ≤ 0.5.
In the case of U2A G6A U7C G25A A36U C60A C62G, the yeast fitness is reported as ≤ 0.5.
With U2A C11U G48C the yeast fitness was ≤ 0.5.
With U2A G6A C11G U28G C34G G44C C61G the yeast fitness was ≤ 0.5.
Variant U2A C24A A45G has a yeast fitness of 0.568.
Variant U2A C31G U32G has a yeast fitness of 0.526.
Work on U2A C30U yielded a yeast fitness of 0.812.
Work on U2A C30U A42G C60G C62G A65G yielded a yeast fitness of 0.595.
U2A C46G C61U showed a yeast fitness of 0.804.
For U2A C5U G48A, the yeast fitness was 0.611.
For U2A C31A G48A, the yeast fitness was 0.619.
In the case of U2A C30G U53C A57U C60U, the yeast fitness is reported as ≤ 0.5.
For U2A C22U U32A A65G, the yeast fitness was ≤ 0.5.
With U2A C30U C46A U54A A57G the yeast fitness was ≤ 0.5.
For U2A G9A U13A C24A A45C U64A, the yeast fitness was 0.537.
With U2A C33A C34U G56A A69C the yeast fitness was ≤ 0.5.
In the case of U2A C31G A65U A69C, the yeast fitness is reported as ≤ 0.5.
For U2A C22A C49G, the yeast fitness was ≤ 0.5.
With U2A C22A A65U the yeast fitness was ≤ 0.5.
In the case of U2A C22A A65C, the yeast fitness is reported as ≤ 0.5.
Work on U2A C11A A14G C29U A65C yielded a yeast fitness of 0.568.
Variant U2A C29U has a yeast fitness of 0.884.
Work on U2A C22G G63A yielded a yeast fitness of 0.568.
In the case of U2A C11G A21G, the yeast fitness is reported as 0.567.
In the case of U2A C11G A21G A37G, the yeast fitness is reported as ≤ 0.5.
In the case of U2A G9A U19C, the yeast fitness is reported as 1.03.
In the case of U2A G6A C11G C49U A65U, the yeast fitness is reported as ≤ 0.5.
In the case of U2A C24G U32A U54C G56A, the yeast fitness is reported as ≤ 0.5.
U2A C31G C60G U64G showed a yeast fitness of 0.532.
For U2A C30A C61U, the yeast fitness was ≤ 0.5.
In the case of U2A C11A C24G U47G, the yeast fitness is reported as ≤ 0.5.
U2A G6C C33U A40G showed a yeast fitness of 0.547.
For U2A G9A C34U C49G G52C C55U C62G, the yeast fitness was ≤ 0.5.
For U2A C31G C49U G51A G63A, the yeast fitness was ≤ 0.5.
In the case of U2A C22U A43U, the yeast fitness is reported as 0.533.
For U2A C66U G67A, the yeast fitness was 0.601.
U2A C49G gave a yeast fitness of 0.812.
In the case of U2A C49A, the yeast fitness is reported as 0.637.
In the case of U2A C31G A65U G67C, the yeast fitness is reported as ≤ 0.5.

From the RNAGym collection of RNA variant scans (doi:10.1126/science.aae0568)
